# Laboratory results from ChEMBL document CHEMBL5344461, “ZX703: A Small-Molecule Degrader of GPX4 Inducing Ferroptosis in Human Cancer Cells” (ACS Med Chem Lett, 2024).
# Calls of active or inactive are those of the source. No cut-off for these calls is given here.
# What was measured:
# [1] = molecular target: Protein cereblon/Phospholipid hydroperoxide glutathione peroxidase GPX4 (Homo sapiens, UniProt P36969+Q96SW2); experiment: PROTAC activity at CRBN/GPX4 (unknown origin); assay type: protein assay
# HT-1080 [2] = experiment: Antiproliferative activity against human HT-1080 cells assessed as inhibition of cell growth incubated for 24 hrs by CCK-8 assay; assay type: functional, cell-based; details: for IC50: HT-1080, 24 h
# Procedure, shortened: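 HT1080 cells exposed to compound for 24 h; viability read by CCK-8; IC50 from growth inhibition.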
# [3] = molecular target: T1, von Hippel-Lindau disease tumor suppressor/Phospholipid hydroperoxide glutathione peroxidase GPX4 (Homo sapiens) (UniProt P40337+P36969); experiment: PROTAC activity at VHL/GPX4 in human HT-1080 cells assessed as induction of protein degradation at 0.2 uM incubated for 12 hrs in presence of MG132 and chloroquine by Western blot analysis; assay type: cell-based
# Procedure, shortened: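 HT1080 cells treated 12 h with degrader alongside MG132 (0.3 μM) and chloroquine (50 μM); chloroquine given as pretreatment. GPX4 detected by Western blot, band density quantified by gray-scale analysis.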
# [4] = molecular target: T1, von Hippel-Lindau disease tumor suppressor/Phospholipid hydroperoxide glutathione peroxidase GPX4 (Homo sapiens); experiment: PROTAC activity at VHL/GPX4 in human HT-1080 cells assessed as induction of protein degradation by measuring maximal degradation at 0.06 to 5 uM by Western blot analysis relative to control; assay type: cell-based; details: dose 0.06-5 µM
# [5] = molecular target: T1, von Hippel-Lindau disease tumor suppressor/Phospholipid hydroperoxide glutathione peroxidase GPX4 (Homo sapiens); experiment: (§1) PROTAC activity at VHL/GPX4 in human HT-1080 cells assessed as induction of protein degradation by Western blot analysis; assay type: cell-based
# [6] = molecular target: von Hippel-Lindau disease tumor suppressor/Phospholipid hydroperoxide glutathione peroxidase GPX4 (Homo sapiens, UniProt P36969+P40337); experiment: as §1; assay type: cell-based
# HT-1080 [7] = experiment: Induction of ROS accumulation in human HT-1080 cells at 1 uM pretreated with ferroptosis inhibitor, Fer-1 for 2 hrs followed by compound addition and further incubated for 12 hrs by DCFH-DA staining based flow cytometry analysis; assay type: functional, cell-based
# Procedure, shortened: (§2)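 HT1080 cells loaded with 10 μM DCFH-DA, then treated 12 h with compound at various concentrations; intracellular ROS measured by flow cytometry. For the rescue arm, cells were pretreated 2 h with ferroptosis inhibitor Fer-1 (5 μM) and kept in its presence.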
# HT-1080 [8] = experiment: Induction of ROS accumulation in human HT-1080 cells incubated for 12 hrs by DCFH-DA staining based flow cytometry analysis; assay type: functional, cell-based; details: dose 0.25-1 µM; procedure, shortened: as §2
# [9] = molecular target: T1, von Hippel-Lindau disease tumor suppressor/Phospholipid hydroperoxide glutathione peroxidase GPX4 (Homo sapiens); experiment: PROTAC activity at VHL/GPX4 in human HT-1080 cells assessed as induction of protein degradation at 0.2 uM measured for 24 hrs by Western blot analysis; assay type: cell-based
# Procedure, shortened: (§3)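 Time course in HT1080 cells at 0.2 μM compound. GPX4 detected by Western blot. Band density was quantified by gray-scale densitometry and normalized to GAPDH.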
# [10] = molecular target: T1, von Hippel-Lindau disease tumor suppressor/Phospholipid hydroperoxide glutathione peroxidase GPX4 (Homo sapiens); experiment: PROTAC activity at VHL/GPX4 in human HT-1080 cells assessed as induction of protein degradation at 0.2 uM measured after 12 hrs by Western blot analysis relative to control; assay type: cell-based; procedure, shortened: as §3
# [11] = molecular target: T1, von Hippel-Lindau disease tumor suppressor/Phospholipid hydroperoxide glutathione peroxidase GPX4 (Homo sapiens); experiment: PROTAC activity at VHL/GPX4 in human HT-1080 cells assessed as induction of protein degradation at 0.2 uM measured after 6 hrs by Western blot analysis relative to control; assay type: cell-based; procedure, shortened: as §3
# T1 sequence (P36969 whole entry, looked up): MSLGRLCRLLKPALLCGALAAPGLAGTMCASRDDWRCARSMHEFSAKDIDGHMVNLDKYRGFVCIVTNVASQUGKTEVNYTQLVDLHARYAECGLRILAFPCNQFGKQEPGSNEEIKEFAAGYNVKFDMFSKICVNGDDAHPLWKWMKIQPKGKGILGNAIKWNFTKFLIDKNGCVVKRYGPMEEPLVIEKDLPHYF
# T1 sequence (P40337 whole entry, looked up): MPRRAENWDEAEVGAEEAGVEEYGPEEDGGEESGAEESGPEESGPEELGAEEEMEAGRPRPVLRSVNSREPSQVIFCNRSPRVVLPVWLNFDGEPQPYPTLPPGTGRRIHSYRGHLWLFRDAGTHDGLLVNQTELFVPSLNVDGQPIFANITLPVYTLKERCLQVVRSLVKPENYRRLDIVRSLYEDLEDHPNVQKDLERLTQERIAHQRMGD
# Protein cereblon/Phospholipid hydroperoxide glutathione peroxidase GPX4, sequence (Q96SW2 whole entry): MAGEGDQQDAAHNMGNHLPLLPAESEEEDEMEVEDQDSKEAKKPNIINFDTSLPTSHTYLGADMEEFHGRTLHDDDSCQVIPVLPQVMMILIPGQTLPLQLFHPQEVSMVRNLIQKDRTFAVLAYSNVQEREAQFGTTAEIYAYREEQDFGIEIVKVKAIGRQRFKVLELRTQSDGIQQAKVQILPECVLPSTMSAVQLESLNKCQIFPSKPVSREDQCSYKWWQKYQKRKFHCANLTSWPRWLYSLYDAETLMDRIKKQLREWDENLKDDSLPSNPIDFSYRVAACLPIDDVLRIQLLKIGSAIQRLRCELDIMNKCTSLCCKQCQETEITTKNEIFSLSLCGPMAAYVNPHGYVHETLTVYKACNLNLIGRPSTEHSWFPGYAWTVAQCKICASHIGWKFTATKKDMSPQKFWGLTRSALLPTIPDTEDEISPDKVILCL
# Protein cereblon/Phospholipid hydroperoxide glutathione peroxidase GPX4, sequence (P36969 whole entry): as the sequence (P36969 whole entry, looked up) above
# von Hippel-Lindau disease tumor suppressor/Phospholipid hydroperoxide glutathione peroxidase GPX4, sequence (P40337 whole entry): as the sequence (P40337 whole entry, looked up) above
# von Hippel-Lindau disease tumor suppressor/Phospholipid hydroperoxide glutathione peroxidase GPX4, sequence (P36969 whole entry): as the sequence (P36969 whole entry, looked up) above
IC50 (HT-1080 [2]),SMILES,also measured
435 nM,Cc1ncsc1-c1ccc(CNC(=O)[C@@H]2C[C@@H](O)CN2C(=O)[C@@H](NC(=O)CCCCCCCCCOc2ccc(C(c3ccc(Cl)cc3)N3CCN(C(=O)c4noc(C)c4[N+](=O)[O-])CC3)cc2)C(C)(C)C)cc1 (stereo not given in full),Activity [3]: inactive; Emax [4]: 86%; Activity [5]: Dose-Dependent Effect; EC50 [6]: 135 nM; Activity (HT-1080 [7]): inactive; Activity (HT-1080 [8]): Dose-Dependent Effect; Activity [9]: Active; Activity [10]: > 80%; Activity [11]: 50%
2140 nM,Cc1ncsc1-c1ccc(CNC(=O)[C@@H]2C[C@@H](O)CN2C(=O)[C@@H](NC(=O)COc2ccc(C(c3ccc(Cl)cc3)N3CCN(C(=O)c4noc(C)c4[N+](=O)[O-])CC3)cc2)C(C)(C)C)cc1 (stereo not given in full),–
1360 nM,Cc1ncsc1-c1ccc(CNC(=O)[C@@H]2C[C@@H](O)CN2C(=O)[C@@H](NC(=O)CCCCCCOc2ccc(C(c3ccc(Cl)cc3)N3CCN(C(=O)c4noc(C)c4[N+](=O)[O-])CC3)cc2)C(C)(C)C)cc1 (stereo not given in full),–
767 nM,Cc1ncsc1-c1ccc(CNC(=O)[C@@H]2C[C@@H](O)CN2C(=O)[C@@H](NC(=O)CCCCCCCCOc2ccc(C(c3ccc(Cl)cc3)N3CCN(C(=O)c4noc(C)c4[N+](=O)[O-])CC3)cc2)C(C)(C)C)cc1 (stereo not given in full),–
1540 nM,Cc1ncsc1-c1ccc(CNC(=O)[C@@H]2C[C@@H](O)CN2C(=O)[C@@H](NC(=O)CCCCOc2ccc(C(c3ccc(Cl)cc3)N3CCN(C(=O)c4noc(C)c4[N+](=O)[O-])CC3)cc2)C(C)(C)C)cc1 (stereo not given in full),–
889 nM,Cc1ncsc1-c1ccc(CNC(=O)[C@@H]2C[C@@H](O)CN2C(=O)[C@@H](NC(=O)CCCCCCCCCCOc2ccc(C(c3ccc(Cl)cc3)N3CCN(C(=O)c4noc(C)c4[N+](=O)[O-])CC3)cc2)C(C)(C)C)cc1 (stereo not given in full),–
2290 nM,Cc1ncsc1-c1ccc(CNC(=O)[C@@H]2C[C@@H](O)CN2C(=O)[C@@H](NC(=O)CCCCCOc2ccc(C(c3ccc(Cl)cc3)N3CCN(C(=O)c4noc(C)c4[N+](=O)[O-])CC3)cc2)C(C)(C)C)cc1 (stereo not given in full),–
1210 nM,Cc1ncsc1-c1ccc([C@H](C)NC(=O)[C@@H]2C[C@@H](O)CN2C(=O)[C@@H](NC(=O)CCCCCCCCCOc2ccc(C(c3ccc(Cl)cc3)N3CCN(C(=O)c4noc(C)c4[N+](=O)[O-])CC3)cc2)C(C)(C)C)cc1 (stereo not given in full),–
2160 nM,Cc1ncsc1-c1ccc(CNC(=O)[C@@H]2C[C@@H](O)CN2C(=O)[C@@H](NC(=O)CCOc2ccc(C(c3ccc(Cl)cc3)N3CCN(C(=O)c4noc(C)c4[N+](=O)[O-])CC3)cc2)C(C)(C)C)cc1 (stereo not given in full),–
2350 nM,Cc1ncsc1-c1ccc(CNC(=O)[C@@H]2C[C@@H](O)CN2C(=O)[C@@H](NC(=O)CCCCCCCCCCCOc2ccc(C(c3ccc(Cl)cc3)N3CCN(C(=O)c4noc(C)c4[N+](=O)[O-])CC3)cc2)C(C)(C)C)cc1 (stereo not given in full),–
1680 nM,Cc1ncsc1-c1ccc(CNC(=O)[C@@H]2C[C@@H](O)CN2C(=O)[C@@H](NC(=O)CCCCCCCOc2ccc(C(c3ccc(Cl)cc3)N3CCN(C(=O)c4noc(C)c4[N+](=O)[O-])CC3)cc2)C(C)(C)C)cc1 (stereo not given in full),–

# The remaining lines, values behind:
SMILES,IC50 (HT-1080 [2]),also measured
O=C1CCC(N2C(=O)c3cccc(NCCOCCOCCOCCn4cc(COc5ccc(N(C(=O)CCl)C(C(=O)NCCc6ccccc6)c6cccs6)cc5Cl)nn4)c3C2=O)C(=O)N1 (stereo not given),–,EC50 [1]: 200 nM
Cc1ncsc1-c1ccc(CNC(=O)[C@@H]2C[C@@H](O)CN2C(=O)[C@@H](NC(=O)CCCOc2ccc(C(c3ccc(Cl)cc3)N3CCN(C(=O)c4noc(C)c4[N+](=O)[O-])CC3)cc2)C(C)(C)C)cc1 (stereo not given in full),–,inhibition (HT-1080 [2]): inactive
Cc1ncsc1-c1ccc(CNC(=O)[C@@H]2C[C@@H](O)CN2C(=O)[C@@H](NC2CC3(CCN(C(=O)COc4ccc(C(c5ccc(Cl)cc5)N5CCN(C(=O)c6noc(C)c6[N+](=O)[O-])CC5)cc4)CC3)C2)C(C)(C)C)cc1 (stereo not given in full),1350 nM,–
Cc1ncsc1-c1ccc(CNC(=O)[C@@H]2C[C@@H](O)CN2C(=O)[C@@H](NC(=O)COCCOCCOCCOc2ccc(C(c3ccc(Cl)cc3)N3CCN(C(=O)c4noc(C)c4[N+](=O)[O-])CC3)cc2)C(C)(C)C)cc1 (stereo not given in full),3240 nM,–
Cc1ncsc1-c1ccc(CNC(=O)[C@@H]2C[C@@H](O)CN2C(=O)[C@@H](NC(=O)COCCOc2ccc(C(c3ccc(Cl)cc3)N3CCN(C(=O)c4noc(C)c4[N+](=O)[O-])CC3)cc2)C(C)(C)C)cc1 (stereo not given in full),1830 nM,–
Cc1ncsc1-c1ccc(CNC(=O)[C@@H]2C[C@@H](O)CN2C(=O)[C@@H](NC(=O)C2CCN(CC3CCN(C(=O)COc4ccc(C(c5ccc(Cl)cc5)N5CCN(C(=O)c6noc(C)c6[N+](=O)[O-])CC5)cc4)CC3)CC2)C(C)(C)C)cc1 (stereo not given in full),4450 nM,–
Cc1ncsc1-c1ccc(CNC(=O)[C@@H]2C[C@@H](O)CN2C(=O)[C@@H](NC(=O)COCCOCCOCCOCCOc2ccc(C(c3ccc(Cl)cc3)N3CCN(C(=O)c4noc(C)c4[N+](=O)[O-])CC3)cc2)C(C)(C)C)cc1 (stereo not given in full),4730 nM,–
Cc1ncsc1-c1ccc(CNC(=O)[C@@H]2C[C@@H](O)CN2C(=O)[C@@H](NC(=O)COCCOCCOc2ccc(C(c3ccc(Cl)cc3)N3CCN(C(=O)c4noc(C)c4[N+](=O)[O-])CC3)cc2)C(C)(C)C)cc1 (stereo not given in full),2070 nM,–
Cc1onc(C(=O)N2CCN(C(c3ccc(Cl)cc3)c3ccc(Cl)cc3)CC2)c1[N+](=O)[O-],153 nM,–
Cc1ncsc1-c1ccc(CNC(=O)[C@@H]2C[C@@H](O)CN2C(=O)[C@@H](NC(=O)CN2CCN(CC3CCN(C(=O)COc4ccc(C(c5ccc(Cl)cc5)N5CCN(C(=O)c6noc(C)c6[N+](=O)[O-])CC5)cc4)CC3)CC2)C(C)(C)C)cc1 (stereo not given in full),4760 nM,–
